Reference: ChEMBL document CHEMBL1811853, “Design and evaluation of 3-aminopyrazolopyridinone kinase inhibitors inspired by the natural product indirubin” (Bioorg Med Chem, 2011)
≈ marks a conversion by molar mass, not a printed value. Each block holds one compound with its values, some of them ahead of it.

Tests used:
[1] = Aqueous solubility of the compound by HPLC analysis; type: physicochemical; details: water
In short: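 Solubility determined by HPLC measurement of the concentration in saturated aqueous solutions of the compounds.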

[2] = molecular target: T1, Proto-oncogene tyrosine-protein kinase Src (Homo sapiens, UniProt P12931); test: Inhibition of SRC at 30 uM by microfluidic mobility shift assay
T1 sequence (P12931 2-536 limits assumed): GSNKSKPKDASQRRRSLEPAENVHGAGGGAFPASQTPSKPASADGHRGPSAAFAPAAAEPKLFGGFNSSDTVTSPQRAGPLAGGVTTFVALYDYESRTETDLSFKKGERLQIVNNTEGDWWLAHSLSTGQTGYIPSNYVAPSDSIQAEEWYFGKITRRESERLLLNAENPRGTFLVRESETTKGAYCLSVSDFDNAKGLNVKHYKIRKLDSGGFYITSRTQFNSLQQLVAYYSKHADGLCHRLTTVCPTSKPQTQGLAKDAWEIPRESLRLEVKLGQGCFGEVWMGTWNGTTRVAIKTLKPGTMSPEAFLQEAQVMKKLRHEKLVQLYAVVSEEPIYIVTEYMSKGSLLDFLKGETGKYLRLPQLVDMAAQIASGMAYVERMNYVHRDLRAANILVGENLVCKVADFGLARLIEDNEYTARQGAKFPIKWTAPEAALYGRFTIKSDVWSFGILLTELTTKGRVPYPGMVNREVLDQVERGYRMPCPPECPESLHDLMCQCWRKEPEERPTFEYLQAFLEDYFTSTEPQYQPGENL
In short: (§1)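 Single-concentration screen, singlicate, 30 uM final (diluted from 1 mM DMSO solutions), fluorescently tagged peptide substrate appropriate to each kinase, ATP at apparent Km for each protein. Phosphorylated and unphosphorylated peptides separated electrophoretically; conversion is the phosphorylated peak area over the sum of both peaks. No-inhibitor and no-ATP controls; H89 reference on each plate.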

[3] = molecular target: T2, Tyrosine-protein kinase Lyn (Homo sapiens, UniProt P07948); test: Inhibition of LYN at 30 uM by microfluidic mobility shift assay; in short: as §1
[4] = molecular target: Ribosomal protein S6 kinase alpha-1 (Homo sapiens) (UniProt Q15418); test: Inhibition of RSK1 at 30 uM by microfluidic mobility shift assay; in short: as §1
[5] = molecular target: T3, Tyrosine-protein kinase Lck (Homo sapiens, UniProt P06239); test: Inhibition of LCK at 30 uM by microfluidic mobility shift assay; in short: as §1
[6] = molecular target: T4, Mitogen-activated protein kinase 14 (Homo sapiens, UniProt Q16539); test: Inhibition of p38alpha at 30 uM by microfluidic mobility shift assay; in short: as §1
T4 sequence (Q16539 whole entry): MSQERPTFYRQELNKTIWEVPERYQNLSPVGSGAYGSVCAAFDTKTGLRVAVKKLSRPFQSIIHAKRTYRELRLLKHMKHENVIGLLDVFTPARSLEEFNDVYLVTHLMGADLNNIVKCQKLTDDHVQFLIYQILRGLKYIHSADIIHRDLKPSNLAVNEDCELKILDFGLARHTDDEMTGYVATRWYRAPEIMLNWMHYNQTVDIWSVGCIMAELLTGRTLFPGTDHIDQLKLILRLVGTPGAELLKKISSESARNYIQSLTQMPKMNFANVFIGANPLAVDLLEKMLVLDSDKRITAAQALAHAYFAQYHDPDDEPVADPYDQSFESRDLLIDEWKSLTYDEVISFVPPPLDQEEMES

[7] = Inhibition of PKA at 30 uM by microfluidic mobility shift assay; in short: as §1
[8] = molecular target: T4, Mitogen-activated protein kinase 14; test: Inhibition of p38alpha by microfluidic mobility shift assay
In short: (§2)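 IC50 determined in the mobility shift format: a fluorescently tagged peptide substrate appropriate to each kinase, ATP at its apparent Km for each protein, and electrophoretic separation of phospho and unphosphorylated peptide. Percent conversion is the ratio of the phosphopeptide peak area to the total peak area. Controls were no inhibitor and no ATP.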

[9] = molecular target: RAC-beta serine/threonine-protein kinase (Homo sapiens) (UniProt P31751); test: Inhibition of AKT2 at 30 uM by microfluidic mobility shift assay; in short: as §1
Chain of RAC-beta serine/threonine-protein kinase (Homo sapiens) (P31751 whole entry): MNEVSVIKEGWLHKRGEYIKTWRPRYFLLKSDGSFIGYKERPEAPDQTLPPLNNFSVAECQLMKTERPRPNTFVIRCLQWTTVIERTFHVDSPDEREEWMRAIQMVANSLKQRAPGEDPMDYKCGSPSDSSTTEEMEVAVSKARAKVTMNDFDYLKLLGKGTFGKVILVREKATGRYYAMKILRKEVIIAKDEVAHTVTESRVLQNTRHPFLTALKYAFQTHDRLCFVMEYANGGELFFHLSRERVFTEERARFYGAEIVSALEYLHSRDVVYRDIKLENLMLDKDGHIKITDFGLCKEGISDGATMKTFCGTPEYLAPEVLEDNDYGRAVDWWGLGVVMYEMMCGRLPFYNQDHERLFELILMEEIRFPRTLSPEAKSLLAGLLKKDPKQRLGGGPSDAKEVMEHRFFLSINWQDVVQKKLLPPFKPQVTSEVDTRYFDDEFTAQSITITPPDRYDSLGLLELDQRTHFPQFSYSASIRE

[10] = system: MCF7; test: Growth inhibition of human MCF7 cells at 0.039 uM; type: functional; details: read-out: GI
[11] = molecular target: T2, Tyrosine-protein kinase Lyn; test: Inhibition of LYN by microfluidic mobility shift assay; in short: as §2
Target sequence in this assay (P07948 whole entry): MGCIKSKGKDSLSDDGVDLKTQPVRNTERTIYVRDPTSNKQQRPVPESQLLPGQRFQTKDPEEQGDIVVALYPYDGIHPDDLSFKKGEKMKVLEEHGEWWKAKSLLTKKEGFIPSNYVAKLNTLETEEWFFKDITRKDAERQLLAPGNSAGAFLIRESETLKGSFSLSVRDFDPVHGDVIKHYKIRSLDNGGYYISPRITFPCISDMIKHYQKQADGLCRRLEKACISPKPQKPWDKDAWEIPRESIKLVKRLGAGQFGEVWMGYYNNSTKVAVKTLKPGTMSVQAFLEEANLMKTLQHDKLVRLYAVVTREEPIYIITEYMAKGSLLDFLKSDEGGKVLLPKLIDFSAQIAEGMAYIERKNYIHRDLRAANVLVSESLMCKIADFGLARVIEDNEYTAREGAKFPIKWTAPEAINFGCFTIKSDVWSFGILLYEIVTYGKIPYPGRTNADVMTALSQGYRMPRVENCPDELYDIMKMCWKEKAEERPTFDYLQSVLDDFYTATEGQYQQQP

[12] = molecular target: Mitogen-activated protein kinase 1 (Homo sapiens) (UniProt P28482); test: Inhibition of ERK2 at 30 uM by microfluidic mobility shift assay; in short: as §1
[13] = molecular target: T1, Proto-oncogene tyrosine-protein kinase Src; test: Inhibition of SRC by microfluidic mobility shift assay; in short: as §2
[14] = molecular target: MAP kinase-activated protein kinase 2 (Homo sapiens, UniProt P49137); test: Inhibition of MAPKAPK2 at 30 uM by microfluidic mobility shift assay; in short: as §1
[15] = molecular target: T5, Tyrosine-protein kinase ABL1 (Homo sapiens, UniProt P00519); test: Inhibition of ABL at 30 uM by microfluidic mobility shift assay; in short: as §1
T5 sequence (P00519 whole entry): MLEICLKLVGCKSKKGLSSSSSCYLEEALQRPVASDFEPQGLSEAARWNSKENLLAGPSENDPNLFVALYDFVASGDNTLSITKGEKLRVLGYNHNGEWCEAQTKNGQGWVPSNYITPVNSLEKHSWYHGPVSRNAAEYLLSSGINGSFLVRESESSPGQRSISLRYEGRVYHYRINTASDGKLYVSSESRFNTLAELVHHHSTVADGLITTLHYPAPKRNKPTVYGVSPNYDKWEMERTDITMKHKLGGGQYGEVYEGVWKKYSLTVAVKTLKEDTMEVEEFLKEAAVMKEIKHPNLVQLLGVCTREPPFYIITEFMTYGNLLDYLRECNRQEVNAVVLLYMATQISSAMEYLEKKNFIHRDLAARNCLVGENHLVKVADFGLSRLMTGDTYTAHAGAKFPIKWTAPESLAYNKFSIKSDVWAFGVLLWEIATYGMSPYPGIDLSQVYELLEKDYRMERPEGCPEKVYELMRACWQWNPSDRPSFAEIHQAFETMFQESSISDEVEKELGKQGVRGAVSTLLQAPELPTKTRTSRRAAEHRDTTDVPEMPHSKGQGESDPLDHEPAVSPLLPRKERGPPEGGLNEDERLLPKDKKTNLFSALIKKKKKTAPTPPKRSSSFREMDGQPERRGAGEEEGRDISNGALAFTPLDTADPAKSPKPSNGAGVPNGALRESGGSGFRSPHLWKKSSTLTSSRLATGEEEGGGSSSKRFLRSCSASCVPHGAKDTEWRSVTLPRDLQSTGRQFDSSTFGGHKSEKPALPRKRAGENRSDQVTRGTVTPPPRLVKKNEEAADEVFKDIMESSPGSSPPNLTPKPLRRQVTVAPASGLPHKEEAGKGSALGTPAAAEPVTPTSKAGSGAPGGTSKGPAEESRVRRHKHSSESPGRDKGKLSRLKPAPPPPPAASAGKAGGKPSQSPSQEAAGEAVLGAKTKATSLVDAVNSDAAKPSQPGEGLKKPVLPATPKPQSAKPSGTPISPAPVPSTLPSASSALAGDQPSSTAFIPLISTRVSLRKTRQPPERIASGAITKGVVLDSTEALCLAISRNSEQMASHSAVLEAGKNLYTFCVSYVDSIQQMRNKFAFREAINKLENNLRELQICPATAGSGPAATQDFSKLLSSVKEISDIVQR

[16] = molecular target: Glycogen synthase kinase-3 beta (Homo sapiens) (UniProt P49841); test: Inhibition of GSK3B at 30 uM by microfluidic mobility shift assay; in short: as §1
[17] = molecular target: T6, Serine/threonine-protein kinase D2 (Homo sapiens) (UniProt Q9BZL6); test: Inhibition of PKD2 at 30 uM by microfluidic mobility shift assay; in short: as §1
T6 sequence (whole entry): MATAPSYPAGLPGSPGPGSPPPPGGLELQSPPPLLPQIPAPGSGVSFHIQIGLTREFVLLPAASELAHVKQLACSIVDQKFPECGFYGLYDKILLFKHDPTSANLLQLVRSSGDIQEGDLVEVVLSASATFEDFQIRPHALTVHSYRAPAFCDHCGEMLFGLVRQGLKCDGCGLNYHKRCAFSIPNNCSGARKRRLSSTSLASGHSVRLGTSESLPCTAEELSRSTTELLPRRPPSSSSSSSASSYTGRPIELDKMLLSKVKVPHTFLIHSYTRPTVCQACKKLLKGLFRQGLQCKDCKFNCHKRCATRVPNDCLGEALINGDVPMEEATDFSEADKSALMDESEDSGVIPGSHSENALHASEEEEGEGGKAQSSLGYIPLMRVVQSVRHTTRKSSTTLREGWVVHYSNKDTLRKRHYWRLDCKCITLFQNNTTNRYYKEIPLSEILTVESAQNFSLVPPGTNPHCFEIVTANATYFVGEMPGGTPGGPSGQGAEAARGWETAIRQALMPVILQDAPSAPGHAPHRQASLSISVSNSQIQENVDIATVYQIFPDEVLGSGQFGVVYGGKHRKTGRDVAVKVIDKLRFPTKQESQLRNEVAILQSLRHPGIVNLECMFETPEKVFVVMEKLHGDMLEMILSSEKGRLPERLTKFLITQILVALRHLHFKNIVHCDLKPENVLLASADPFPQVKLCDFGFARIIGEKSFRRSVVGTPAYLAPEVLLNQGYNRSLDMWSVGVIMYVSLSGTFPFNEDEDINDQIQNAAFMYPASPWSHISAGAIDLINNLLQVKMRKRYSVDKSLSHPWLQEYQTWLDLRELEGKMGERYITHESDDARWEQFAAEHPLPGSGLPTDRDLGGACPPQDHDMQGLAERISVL

[18] = molecular target: T7, MAP kinase-activated protein kinase 5 (Homo sapiens) (UniProt Q8IW41); test: Inhibition of PRAK1 at 30 uM by microfluidic mobility shift assay; in short: as §1
T7 sequence (whole entry): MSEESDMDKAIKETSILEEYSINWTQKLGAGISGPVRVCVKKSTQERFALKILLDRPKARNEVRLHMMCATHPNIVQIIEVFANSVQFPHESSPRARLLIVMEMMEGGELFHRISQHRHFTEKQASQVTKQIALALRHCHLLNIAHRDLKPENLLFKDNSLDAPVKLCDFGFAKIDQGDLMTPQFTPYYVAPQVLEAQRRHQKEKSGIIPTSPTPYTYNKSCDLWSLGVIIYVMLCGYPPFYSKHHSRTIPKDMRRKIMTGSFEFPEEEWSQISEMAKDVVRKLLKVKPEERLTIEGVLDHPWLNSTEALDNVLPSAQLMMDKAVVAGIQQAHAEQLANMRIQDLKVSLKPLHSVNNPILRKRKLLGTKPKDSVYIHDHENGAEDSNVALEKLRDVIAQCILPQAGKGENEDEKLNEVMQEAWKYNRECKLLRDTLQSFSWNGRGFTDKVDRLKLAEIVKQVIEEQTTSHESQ

[19] = molecular target: T3, Tyrosine-protein kinase Lck; test: Inhibition of LCK by microfluidic mobility shift assay; in short: as §2
Target sequence in this assay (P06239 whole entry): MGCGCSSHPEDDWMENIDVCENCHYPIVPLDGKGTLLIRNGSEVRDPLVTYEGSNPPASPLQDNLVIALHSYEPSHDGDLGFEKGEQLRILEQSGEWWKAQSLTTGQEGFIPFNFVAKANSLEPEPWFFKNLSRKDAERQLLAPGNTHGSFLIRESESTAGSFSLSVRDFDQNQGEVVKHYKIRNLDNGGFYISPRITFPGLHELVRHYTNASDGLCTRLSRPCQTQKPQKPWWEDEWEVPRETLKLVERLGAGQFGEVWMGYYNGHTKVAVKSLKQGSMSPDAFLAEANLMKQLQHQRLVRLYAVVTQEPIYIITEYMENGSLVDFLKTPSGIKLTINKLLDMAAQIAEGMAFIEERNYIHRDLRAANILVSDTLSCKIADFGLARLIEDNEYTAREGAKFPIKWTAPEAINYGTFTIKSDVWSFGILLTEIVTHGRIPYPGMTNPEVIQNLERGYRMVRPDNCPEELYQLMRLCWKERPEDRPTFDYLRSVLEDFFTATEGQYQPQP

[20] = molecular target: T8, Aurora kinase A (Homo sapiens) (UniProt O14965); test: Inhibition of AurA at 30 uM by microfluidic mobility shift assay; in short: as §1
T8 sequence (whole entry): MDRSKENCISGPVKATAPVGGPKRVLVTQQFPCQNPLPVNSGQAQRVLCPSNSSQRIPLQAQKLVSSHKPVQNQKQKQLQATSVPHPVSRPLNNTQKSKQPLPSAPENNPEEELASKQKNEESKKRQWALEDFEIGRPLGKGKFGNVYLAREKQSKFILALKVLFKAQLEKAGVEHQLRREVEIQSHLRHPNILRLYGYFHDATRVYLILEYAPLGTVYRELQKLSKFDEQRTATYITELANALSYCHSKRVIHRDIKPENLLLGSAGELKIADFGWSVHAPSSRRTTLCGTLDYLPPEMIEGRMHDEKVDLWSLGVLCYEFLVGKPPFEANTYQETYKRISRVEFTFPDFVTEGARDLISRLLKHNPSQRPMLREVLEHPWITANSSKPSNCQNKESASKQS

[21] = molecular target: RAC-alpha serine/threonine-protein kinase (Homo sapiens) (UniProt P31749); test: Inhibition of AKT1 at 30 uM by microfluidic mobility shift assay; in short: as §1
Chain of RAC-alpha serine/threonine-protein kinase (Homo sapiens) (P31749 whole entry): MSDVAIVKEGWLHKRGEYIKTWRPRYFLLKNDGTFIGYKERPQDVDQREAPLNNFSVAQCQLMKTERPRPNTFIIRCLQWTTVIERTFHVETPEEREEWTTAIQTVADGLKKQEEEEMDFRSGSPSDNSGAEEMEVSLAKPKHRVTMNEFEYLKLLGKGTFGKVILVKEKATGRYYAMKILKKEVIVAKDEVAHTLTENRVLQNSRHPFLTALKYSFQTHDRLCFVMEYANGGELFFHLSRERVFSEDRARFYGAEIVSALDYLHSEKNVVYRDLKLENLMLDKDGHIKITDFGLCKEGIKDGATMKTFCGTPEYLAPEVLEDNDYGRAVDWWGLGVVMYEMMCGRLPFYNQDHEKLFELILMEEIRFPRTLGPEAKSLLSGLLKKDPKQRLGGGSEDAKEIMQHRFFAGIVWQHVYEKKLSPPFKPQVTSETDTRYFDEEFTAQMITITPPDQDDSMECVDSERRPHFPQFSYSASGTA

[22] = molecular target: Serine/threonine-protein kinase Chk2 (Homo sapiens, UniProt O96017); test: Inhibition of CHK2 at 30 uM by microfluidic mobility shift assay; in short: as §1
[23] = molecular target: Ribosomal protein S6 kinase alpha-5 (Homo sapiens) (UniProt O75582); test: Inhibition of MSK1 at 30 uM by microfluidic mobility shift assay; in short: as §1
[24] = molecular target: Insulin receptor (Homo sapiens) (UniProt P06213); test: Inhibition of INSR at 30 uM by microfluidic mobility shift assay; in short: as §1
[25] = molecular target: T9, Tyrosine-protein kinase Fyn (Homo sapiens, UniProt P06241); test: Inhibition of FYN at 30 uM by microfluidic mobility shift assay; in short: as §1
[26] = molecular target: T9, Tyrosine-protein kinase Fyn; test: Inhibition of FYN by microfluidic mobility shift assay; in short: as §2
Target sequence in this assay (P06241 whole entry): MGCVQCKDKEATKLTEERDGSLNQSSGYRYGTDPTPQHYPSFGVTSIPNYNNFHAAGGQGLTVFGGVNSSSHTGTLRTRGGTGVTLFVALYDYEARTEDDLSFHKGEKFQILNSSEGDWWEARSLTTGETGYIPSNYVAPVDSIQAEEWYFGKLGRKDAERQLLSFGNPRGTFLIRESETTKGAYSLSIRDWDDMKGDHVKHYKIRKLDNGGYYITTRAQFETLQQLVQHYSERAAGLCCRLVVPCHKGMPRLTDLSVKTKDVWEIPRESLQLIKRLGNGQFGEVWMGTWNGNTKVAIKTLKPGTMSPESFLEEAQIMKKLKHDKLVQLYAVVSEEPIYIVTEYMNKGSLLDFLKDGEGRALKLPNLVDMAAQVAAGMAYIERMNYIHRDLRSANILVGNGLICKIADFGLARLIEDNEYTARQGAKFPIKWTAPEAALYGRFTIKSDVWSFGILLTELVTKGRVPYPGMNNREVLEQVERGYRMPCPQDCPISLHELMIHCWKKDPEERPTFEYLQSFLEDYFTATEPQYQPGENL

[27] = molecular target: T5, Tyrosine-protein kinase ABL1; test: Inhibition of ABL by microfluidic mobility shift assay; in short: as §2
[28] = molecular target: Mitogen-activated protein kinase 3 (Homo sapiens) (UniProt P27361); test: Inhibition of ERK1 at 30 uM by microfluidic mobility shift assay; in short: as §1
Chain of Mitogen-activated protein kinase 3 (Homo sapiens) (P27361 whole entry): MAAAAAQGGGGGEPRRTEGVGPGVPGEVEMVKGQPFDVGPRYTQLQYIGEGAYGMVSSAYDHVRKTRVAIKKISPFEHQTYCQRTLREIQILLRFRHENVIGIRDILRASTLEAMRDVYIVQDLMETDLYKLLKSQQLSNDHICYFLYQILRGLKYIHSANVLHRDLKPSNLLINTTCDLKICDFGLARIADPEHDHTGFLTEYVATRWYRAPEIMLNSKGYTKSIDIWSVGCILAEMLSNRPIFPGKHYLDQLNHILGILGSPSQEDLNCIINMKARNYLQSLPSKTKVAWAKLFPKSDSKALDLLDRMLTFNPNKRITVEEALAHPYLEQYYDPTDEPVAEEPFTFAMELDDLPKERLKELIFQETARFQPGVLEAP

solubility [1]: 2 µg/mL (≈ 0.00786 mM)
Compound: Cc1[nH]c(=O)c2c(N)nn(C)c2c1-c1ccccc1

Compound: Cc1cc2c(c(N)nn2C)c(N2CCN(C)CC2)n1
solubility [1]: 1160 µg/mL (≈ 4.47 mM)

Compound: Nc1n[nH]c2cc(C3CCNCC3)[nH]c(=O)c12
solubility [1]: 2340 µg/mL (≈ 10 mM)

Compound: Cn1nc(N)c2c(=O)[nH]c(C3CCNCC3)cc21
solubility [1]: > 15000 µg/mL

solubility [1]: < 1 µg/mL
inhibition [2]: 98%
inhibition [3]: 96%
inhibition [4]: 38%
inhibition [5]: 90%
inhibition [6]: 79%
inhibition [7]: -10%
IC50 [8]: 8700 nM
inhibition [9]: -1%
IC50 [11]: 1400 nM
inhibition [12]: 12%
IC50 [13]: 870 nM
inhibition [14]: 2%
inhibition [15]: 96%
inhibition [16]: 29%
inhibition [17]: 23%
inhibition [18]: 22%
IC50 [19]: 4800 nM
inhibition [20]: 61%
inhibition [21]: -2%
inhibition [22]: -8%
inhibition [23]: 13%
inhibition [24]: 2%
inhibition [25]: 96%
IC50 [26]: 1300 nM
IC50 [27]: 1500 nM
inhibition [28]: 20%
Compound: Nc1c2c(=O)[nH]c(-c3ccccc3)cc2nn1-c1ccccc1
inhibition of growth at 0.039 µM [10]: 35%
